Reference: ChEMBL document CHEMBL2177092, “Phosphoramidate ProTides of the anticancer agent FUDR successfully deliver the preformed bioactive monophosphate in cells and confer advantage over the parent nucleoside” (J Med Chem, 2011)

Tests used:
HeLa [1] = test: Cytostatic activity against thymidine-kinase deficient human HeLa cells […]; assay type: functional, cell-based
CCRF-CEM [2] = test: Cytostatic activity against ENT1 transporter-deficient human CEM cells after 72 hrs by cell counting; assay type: functional, cell-based
In short: (§1)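 Suspension leukemia cells in DMEM with 10% FBS, 10 mM Hepes and 1 mM sodium pyruvate at 37 °C under 5% CO2. Seeded at 60 000 cells/well with graded compound levels. Grown 48 h (L1210) or 72 h (CEM), then counted by Coulter counter. […] Mean ± SD of two to four independent experiments.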

[3] = Cytostatic activity against mouse L1210/0 cells after 48 hrs by cell counting; assay type: functional, cell-based; conditions: L1210/0, 48 h
In short: (§2)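 Suspension leukemia cells in DMEM with 10% FBS, 10 mM Hepes and 1 mM sodium pyruvate at 37 °C under 5% CO2. Seeded at 60 000 cells/well with graded compound levels. Grown 48 h (L1210) or 72 h (CEM), then counted by Coulter counter. Mean ± SD of two to four independent experiments.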

CCRF-CEM [4] = test: Ratio of IC50 for ENT1 transporter-deficient human CEM cells to IC50 for human CEM cells expressing human ENT1 transporter after 72 hrs by cell counting; assay type: functional
In short: (§3)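 Human T-lymphocyte CEM cells with (CEM/hEnt-1) or lacking (CEM/hEnt-0) the hENT1 transporter were seeded at 60 000 cells/well with graded compound concentrations. Transporter-inhibition runs added dipyridamole (10 μM) or NBMPR (10 μM) to CEM/hEnt-1 cells. […] Ratios are formed against untreated CEM/hEnt-1 IC50. Mean of 2–4 experiments.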

CCRF-CEM [5] = test: Cytostatic activity against human CEM cells expressing human ENT1 transporter after 72 hrs by cell counting in presence of NBMPR; assay type: functional, cell-based
In short: (§4)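 CEM/hEnt-1 cells with 10 μM dipyridamole or 10 μM NBMPR added alongside graded compound levels, in DMEM with 10% FBS, 10 mM Hepes and 1 mM sodium pyruvate at 37 °C under 5% CO2. Seeded at 60 000 cells/well, counted by Coulter counter after 3 days.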

CCRF-CEM [6] = test: Cytostatic activity against human CEM/0 cells after 72 hrs by cell counting; assay type: functional, cell-based; in short: as §1
CCRF-CEM [7] = test: Cytostatic activity against human CEM cells expressing human ENT1 transporter after 72 hrs by cell counting in presence of dipyridamole; assay type: functional, cell-based; in short: as §4
CCRF-CEM [8] = test: Ratio of IC50 for human CEM cells expressing human ENT1 transporter in presence of dipyridamole to IC50 for human CEM cells expressing human ENT1 transporter; assay type: functional; in short: as §3
CCRF-CEM [9] = test: Cytostatic activity against thymidine-kinase deficient human CEM cells after 72 hrs by cell counting; assay type: functional, cell-based; in short: as §2
CCRF-CEM [10] = test: Cytostatic activity against human CEM cells expressing human ENT1 transporter after 72 hrs by cell counting; assay type: functional, cell-based; in short: as §1
L1210 [11] = test: Ratio of IC50 for Mycoplasma hyorhinis-infected mouse L1210 cells to IC50 for mouse L1210/0 cells after 48 hrs by cell counting; assay type: functional
In short: (§5)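 Murine L1210/0 cells were compared with L1210/TK cells, selected for resistance to 5-bromo-2'-dUrd, and with L1210.Hyor cells, chronically infected with Mycoplasma hyorhinis. Cells were grown in DMEM with 10% FBS, 10 mM Hepes and 1 mM pyruvate at 37 °C and 5% CO2, then seeded at 60 000 cells/well with compound. They were Coulter-counted after 48 h. […] Mean of 2–4 experiments.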

L1210 [12] = test: Cytostatic activity against Mycoplasma hyorhinis-infected mouse L1210 cells after 48 hrs by cell counting; assay type: functional, cell-based; conditions: L1210, 48 h; in short: as §2
CCRF-CEM [13] = test: Ratio of IC50 for human CEM cells expressing human ENT1 transporter in presence of NBMPR to IC50 for human CEM cells expressing human ENT1 transporter; assay type: functional; in short: as §3
L1210 [14] = test: Cytostatic activity against thymidine-kinase deficient mouse L1210 cells after 48 hrs by cell counting; assay type: functional, cell-based; conditions: L1210, 48 h; in short: as §2
HeLa [15] = test: Cytostatic activity against human HeLa cells […] by cell counting; assay type: functional, cell-based
[16] = Stability of the compound in potassium phosphate buffer at pH 7.4 assessed as E.coli thymidine phosphorylase-mediated release of 5-FU after 5 mins by [19F] NMR spectroscopy; assay type: ADME; conditions: pH 7.4, 5 min
In short: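 Compound (6.0 mg) in methanol-d4 plus 300 mM potassium phosphate buffer pH 7.4. […] 19F NMR recorded at 5 min, 14 h and 72 h at 25 °C, with 5-FU identified by its signal near δF 169.50 ppm.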

[17] = Drug metabolism in DMSO/D2O assessed as metabolite 5-Fluoro-2'-deoxyuridine-5'-O-[1-naphthyl(L-alaninyl)]phosphate formation at 5 mg measured after 6 hrs 45 mins by [31P]NMR spectroscopy in presence of human serum; assay type: ADME
In short: (§6)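 Compound (5.0 mg) dissolved in DMSO plus D2O and a control 31P NMR spectrum taken at 37 °C. Previously defrosted human serum then added. Spectra taken every 15 min over 14 h at 37 °C and processed by Lorentz-Gauss deconvolution. Parent and metabolite peaks were tracked by chemical shift.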

[18] = Drug metabolism in DMSO/D2O assessed as metabolite 5-Fluoro-2'deoxyuridine 5'-O-[(L-Alaninyl)]phosphate formation at 5 mg measured after 11 hrs 30 mins by [31P]NMR spectroscopy in presence of human serum; assay type: ADME; in short: as §6
[19] = Stability in DMSO/D2O assessed as parent compound at 5 mg measured after 13 hrs 30 mins by [31P]NMR spectroscopy in presence of human serum; assay type: ADME; conditions: read-out: Stability; in short: as §6
L1210 [20] = test: Ratio of IC50 for thymidine-kinase deficient mouse L1210 cells to IC50 for mouse L1210/0 cells after 48 hrs by cell counting; assay type: functional; in short: as §5
[21] = Ratio of 5-FU IC50 to compound IC50 for mouse L1210/0 cells after 48 hrs by cell counting; assay type: functional
[22] = Half life in Trizma buffer at pH 7.6 at 3 mg by [31P]NMR spectroscopy in presence of carboxypeptidase Y; assay type: physicochemical; conditions: yeast (Saccharomyces cerevisiae)
In short: (§7)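 Compound (3.0 mg) in acetone-d6 with Trizma buffer pH 7.6. A control 31P NMR spectrum (202 MHz) was taken at 25 °C, then defrosted carboxypeptidase Y (0.1 mg in Trizma) added. Spectra recorded every 7 min over 14 h at 25 °C to follow conversion to metabolites. Half-life was estimated from these spectra.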

[23] = Drug metabolism in Trizma buffer at pH 7.6 assessed as metabolite 5-Fluoro-2'deoxyuridine 5'-O-[(L-Alaninyl)]phosphate formation at 3 mg measured after 45 mins by [31P]NMR spectroscopy in presence of carboxypeptidase Y; assay type: physicochemical; conditions: pH 7.6, 0.75 h; in short: as §7
[24] = Drug metabolism in Trizma buffer at pH 7.6 assessed as metabolite 5-Fluoro-2'-deoxyuridine-5'-O-[1-naphthyl(L-alaninyl)]phosphate formation at 3 mg measured every 7 mins over 14 hrs by [31P]NMR spectroscopy in presence of carboxypeptidase Y; assay type: physicochemical; conditions: pH 7.6, 14 h; in short: as §7

| SMILES | IC50 (HeLa [1]) [nM] | IC50 (CCRF-CEM [2]) [nM] | IC50 [3] [nM] | Ratio IC50 (CCRF-CEM [4]) | IC50 (CCRF-CEM [5]) [nM] | IC50 (CCRF-CEM [6]) [nM] | IC50 (CCRF-CEM [7]) [nM] | Ratio IC50 (CCRF-CEM [8]) | IC50 (CCRF-CEM [9]) [nM] | IC50 (CCRF-CEM [10]) [nM] | Ratio IC50 (L1210 [11]) | IC50 (L1210 [12]) [nM] | Ratio IC50 (CCRF-CEM [13]) | IC50 (L1210 [14]) [nM] | IC50 (HeLa [15]) [nM] | also measured |
| --- | --- | --- | --- | --- | --- | --- | --- | --- | --- | --- | --- | --- | --- | --- | --- | --- |
| CC(C)(NP(=O)(OC[C@H]1O[C@@H](n2cc(F)c(=O)[nH]c2=O)C[C@@H]1O)Oc1cccc2ccccc12)C(=O)OCc1ccccc1 (mixture of isomers) | 3100 | 400 | 19 | 7 | 280 | 160 | 160 | 2 | 2400 | 50 | 2.4 | 45 | 2 | 130 | 78 | – |
| CC(C)(NP(=O)(OC[C@H]1O[C@@H](n2cc(F)c(=O)[nH]c2=O)C[C@@H]1O)Oc1ccccc1)C(=O)OCc1ccccc1 (mixture of isomers) | 3700 | 1200 | 29 | 7 | 610 | 230 | 260 | 2 | 4800 | 170 | 0.69 | 20 | 2 | 180 | 240 | – |
| O=c1[nH]c(=O)n([C@H]2C[C@H](O)[C@@H](CO)O2)cc1F [FLOXURIDINE] | – | 2500 | – | – | 800 | 22 | – | – | – | 40 | – | – | – | – | 50 | Stability [16]: Unstable |
| CCOC(=O)C(C)(C)NP(=O)(OC[C@H]1O[C@@H](n2cc(F)c(=O)[nH]c2=O)C[C@@H]1O)Oc1cccc2ccccc12 (mixture of isomers) | 3200 | 1400 | 56 | 7 | 620 | 360 | 520 | 2 | 6900 | 210 | 3 | 170 | 2 | 820 | 200 | – |
| CCOC(=O)[C@H](C)NP(=O)(OC[C@H]1O[C@@H](n2cc(F)c(=O)[nH]c2=O)C[C@@H]1O)Oc1cccc2ccccc12 (mixture of isomers) | 2800 | – | 28 | – | – | 250 | – | – | 1600 | – | 3.4 | 95 | – | 360 | 220 | Drug metabolism [17]: Active; Drug metabolism [18]: Active; remaining at 13.5 h [19]: 96% |
| CCOC(=O)C(C)(C)NP(=O)(OC[C@H]1O[C@@H](n2cc(F)c(=O)[nH]c2=O)C[C@@H]1O)Oc1ccccc1 (mixture of isomers) | 17000 | 5800 | 30 | 7 | 2560 | 650 | 2350 | 2 | 22000 | 370 | 8.7 | 260 | 2 | 4600 | 590 | – |
| C[C@H](NP(=O)(OC[C@H]1O[C@@H](n2cc(F)c(=O)[nH]c2=O)C[C@@H]1O)Oc1cccc2ccccc12)C(=O)OCc1ccccc1 (mixture of isomers) [FOSIFLOXURIDINE NAFALBENAMIDE] | 2500 | 600 | 11 | 7 | 260 | 68 | 130 | 2 | 310 | 50 | 2.27 | 25 | 2 | 45 | 65 | Ratio IC50 (L1210 [20]): 5; Ratio IC50 [21]: 30 |
| CCCCCOC(=O)[C@H](C)NP(=O)(OC[C@H]1O[C@@H](n2cc(F)c(=O)[nH]c2=O)C[C@@H]1O)Oc1cccc2ccccc12 (mixture of isomers) | 440 | – | 2.1 | – | – | 15 | – | – | 280 | – | 2.9 | 6 | – | 130 | 29 | Ratio IC50 (L1210 [20]): 40; half-life [22]: < 5 min; Drug metabolism [23]: Active; Drug metabolism [24]: Active; Ratio IC50 [21]: 100 |
| O=c1[nH]cc(F)c(=O)[nH]1 [FLUOROURACIL] | 230 | – | – | – | – | – | – | – | 12000 | – | – | – | – | 320 | – | Stability [16]: Unstable |
| CC(C)C[C@H](NP(=O)(OC[C@H]1O[C@@H](n2cc(F)c(=O)[nH]c2=O)C[C@@H]1O)Oc1cccc2ccccc12)C(=O)OCc1ccccc1 (mixture of isomers) | 9400 | – | 29 | – | – | 130 | – | – | 30000 | – | 1.7 | 48 | – | 1500 | 80 | – |
| CCCCCOC(=O)[C@H](CCSC)NP(=O)(OC[C@H]1O[C@@H](n2cc(F)c(=O)[nH]c2=O)C[C@@H]1O)Oc1ccccc1 (mixture of isomers) | 7100 | – | 130 | – | – | 350 | – | – | 13000 | – | 3.2 | 410 | – | 2200 | 150 | – |
| CC(C)OC(=O)[C@H](C)NP(=O)(OC[C@H]1O[C@@H](n2cc(F)c(=O)[nH]c2=O)C[C@@H]1O)Oc1ccccc1 (mixture of isomers) | 25000 | – | 50 | – | – | 1000 | – | – | 30000 | – | 14 | 700 | – | 1100 | 710 | – |
| CCCCCOC(=O)[C@H](CC(C)C)NP(=O)(OC[C@H]1O[C@@H](n2cc(F)c(=O)[nH]c2=O)C[C@@H]1O)Oc1cccc2ccccc12 (mixture of isomers) | 7500 | – | 31 | – | – | 71 | – | – | 15000 | – | 1.13 | 35 | – | 1200 | 39 | – |
| O=c1[nH]c(=O)n([C@H]2C[C@H](O)[C@@H](COP(=O)(O)O)O2)cc1F [5-FLUORODEOXYURIDYLATE] | – | 3600 | – | 72 | 1060 | – | 1740 | 20 | – | 50 | – | – | 20 | – | – | – |
| CCCOC(=O)[C@H](C)NP(=O)(OC[C@H]1O[C@@H](n2cc(F)c(=O)[nH]c2=O)C[C@@H]1O)Oc1cccc2ccccc12 (mixture of isomers) | 2500 | – | 30 | – | – | 140 | – | – | 1100 | – | 1.2 | 36 | – | 160 | 110 | – |
